# According to ChEMBL document CHEMBL4513216, “Probing the Open Global Health Chemical Diversity Library for Multistage-Active Starting Points for Next-Generation Antimalarials” (ACS Infect Dis, 2020):
# Assay: Toxicity liver stage against HepG2, at 10uM
# Type: cell-based
# Parameters: test concentration 10 uM, cell line HepG2-A16-CD81EGFP
# Conditions: human, HepG2-A16-CD81EGFP cells; read-out: INHIBITION
# Procedure, shortened: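 Uninfected HepG2-A16-CD81EGFP cells, 3 × 10^3 per well, 1536-well, plated on prespotted compound at 10 μM final, parasite-free screening media added to match infected plates; puromycin 10 μM positive, DMSO 0.5% negative; run in parallel with 48 h PbLuc assay at 37 °C, 5% CO2; viability by CellTiter-Glo luminescence, normalized to controls.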
row,Structure (SMILES),cytotoxicity at 10 µM
1,CN(C)[C@@H]1CO[C@H](CNC(=O)c2ccccc2)[C@H]1O,-1.9%
2,Cc1n[nH]c(C)c1CC(=O)NCCc1ccccc1,13.7%
3,CCOc1nc2cnccc2n(CC(=O)NCc2ccc(C)cc2)c1=O,-0.0308%
4,COc1ccc(CC(=O)NCCCc2nnc3nc(C)cc(C)n23)cc1,4.45%
5,Cc1nc(Cc2ccccc2)nc2sc(C(=O)O)c(C)c12,0.986%
6,COc1ccc(C(=O)NCC(c2cccn2C)N2CCCC2)cc1OC (stereo not given),6.86%
7,N#Cc1cccnc1OC1CCN(C(=O)NCc2ccccc2)CC1,1.38%
8,CS(=O)(=O)N1CCn2c(C(=O)N3CCOCC3)cnc2C1,-4.63%
9,COc1cccc(CNC(=O)c2nc3c(o2)CN(S(C)(=O)=O)C3)c1,8.65%
10,COc1ccc(-c2cc3nn(CC(=O)NC(C)C)c(=O)n3c(C)n2)cc1,1.81%
11,COCC1c2c(cnn2CC2CC2)CCN1Cc1ccc(OC)cc1 (stereo not given),83.3%
12,CCn1nc(C)c2ncnc(N(C)Cc3ccco3)c21,8.88%
13,NC(=O)c1cn[nH]c1C1CCCN1C(=O)COc1ccccc1 (stereo not given),-3.93%
14,NC(=O)C1(Cc2ccc(-c3ccccc3)cc2)CCNC1 (stereo not given),11.5%
15,CC1(C(N)=O)CCCN(c2cnccn2)C1 (stereo not given),-17.8%
16,NC(=O)CN1CCC2(CC1)C[C@@H](O)[C@H](c1ccccc1)NC2=O,-23%
17,COCCN1CCN(Cc2cnc(C(C)C)nc2)CC1,10.6%
18,O=C(CCn1ncc2ccccc21)N1CCCC(Cc2cccnc2)C1 (stereo not given),-1.83%
19,CC(C)C(=O)N1Cc2ccccc2CC2(CCCCN2C)C1 (stereo not given),9.15%
20,COc1ccc(N2CCC(N(C)C(=O)Nc3ccncc3)CC2)cc1,3.12%
21,CS(=O)(=O)CCSc1nnc(Cc2ccccc2F)o1,0.313%
22,CCC(NC(=O)c1cccc(N2CCCC2=O)c1)c1ccc(OC)cc1 (stereo not given),-62.3%

row,Structure (SMILES),cytotoxicity at 10 µM
1,CN(C)C(=O)c1cccc(NC(=O)c2cnn(C)c2)c1,-1.96%
2,CNC(=O)C1CCCCN1C(=O)CCn1cnc2sccc2c1=O (stereo not given),-7.18%
3,O=C(CCn1cccn1)NCCOc1ncc(Cl)cc1Cl,-3.82%
4,COc1ccsc1C(=O)NC1CCN(c2ccc(C#N)cc2)CC1,-1.03%
5,CCC(O)CN(Cc1ccccc1)S(=O)(=O)c1cnc(C)s1 (stereo not given),-42.5%
6,CC(C)(C(=O)N1CCC(C(N)=O)C1)c1ccccc1F (stereo not given),4.68%
7,O=C(c1cc(-n2cccn2)ccn1)N1CCOc2ccncc21,10.6%
8,CCc1nc2n(n1)CC(NCc1nc3ccccc3nc1C)CC2 (stereo not given),-141%
9,CS(=O)(=O)CCN1CCC(Nc2c(Cl)cccc2C#N)CC1,2.22%
10,Cc1cc(C)n(-c2cncc(N3CCN(C(=O)CN(C)C)CC3)n2)n1,-2.09%
11,CC(C)(C)c1cc(NC(=O)C2CCCO2)n(-c2ccccn2)n1 (stereo not given),-1.26%
12,Cc1ccn(-c2ccccc2NCc2cscn2)n1,13.2%
13,CNc1nc(CNC(=O)Nc2cccc(COCCOC(C)C)c2)cs1,8.77%
14,Fc1cccc2[nH]c(CN3CCc4cncnc4C3)nc12,-1.03%
15,COc1cc(F)c(NC(=O)N(C)Cc2cc(C)on2)cc1F,-4.25%
16,CC(NC(=O)c1cccs1)C(=O)NS(=O)(=O)Cc1ccc(C#N)cc1 (stereo not given),5.29%
17,Cc1nccn1-c1ccc(C(C)Nc2cnn(C)c(=O)c2Cl)cc1 (stereo not given),18.7%
18,CN(Cc1cccs1)C(=O)c1ccc(=O)n(C)c1,-13.2%
19,Cc1cc(=O)[nH]cc1C(=O)N1Cc2ccccc2N(C)CC1C (stereo not given),0.305%
20,Cc1ccc(CNC(c2ccc(F)cc2)c2nccn2C)o1 (stereo not given),0.841%
21,Cc1cc(C)cc(NC(=O)N(CCC#N)CCCN(C)C)c1,-49.3%
22,CC(C)C(=O)Nc1ncn(Cc2cccc(Br)c2)n1,-9.95%

row,Structure (SMILES),cytotoxicity at 10 µM
1,NC(=O)C(NC(=O)c1cc(Cl)c[nH]1)c1ccccc1 (stereo not given),-0.589%
2,O=C(Cc1cccc(F)c1)N1CCc2ncnc(NC3CCC3)c2CC1,-105%
3,COc1cc(N2CCCC3(CCN(c4cncnc4)C3=O)C2)ncn1 (stereo not given),-103%
4,Cc1ccccc1C(=O)N1CCC2(CC1)CC(c1cnn(C)c1)CO2 (stereo not given),-75%
5,COCCNC(=O)[C@H]1CN(c2nnc(C)s2)C[C@H]2OCC[C@@H]12,-1.96%
6,CC(C)CC(=O)N1CCc2nc(N3CCOCC3)nc(NC(C)C)c2C1,2.86%
7,COCC(=O)N1CC(=O)c2sc(Nc3ccc(F)cc3F)nc2C1,-7.02%
8,CCC(=O)N1CCN(Cc2cnc(C)nc2)[C@H]2CS(=O)(=O)C[C@H]21,12.3%
9,CC(C)c1cc(C2CCN(C(=O)Cn3nc4ccccc4n3)CC2)[nH]n1,0.685%
10,COC(=O)CN1CCN(c2nc3c(s2)c(C)nn3C)C(C)C1=O (stereo not given),3.27%
11,COc1cc(C(=O)NCCS(=O)(=O)N(C)C)c2ccccc2n1,-0.0932%
12,c1ccc(C2CN(C3CC3)CC3(CCN(Cc4ncc[nH]4)CC3)C2)cc1 (stereo not given),7.31%
13,O=C(NCCC1=CCCCC1)c1cc(-c2ccc(O)cc2)n[nH]1,38.8%
14,O=C(C1NCCc2[nH]cnc21)N1CCC2(C=Cc3ccccc32)CC1 (stereo not given),5.19%
15,Cc1cccc(CN2CCC(n3cc(CCO)nn3)CC2)c1C,0.636%
16,Cc1cnc(C)c(-c2cc(O)c3c(c2)CN(c2ncccn2)CCO3)n1,6.13%
17,CCSc1ncc(-c2cc(C3CC3)nc(N)c2C#N)cn1,6.99%
18,CC(C)Cc1cc(CNC(=O)c2cccc3c2OCC3)no1,-47.9%
19,Cc1cc(C(=O)NCCCn2nccc2C2CC2)c(=O)[nH]c1C,9%
20,CCc1cc(NC2CCS(=O)(=O)C2)nc(N2CCCCC2)n1 (stereo not given),-3.15%
21,CCOCCNCc1cc(O)c2cc(C)ccc2n1,-2.04%
22,Cc1ccc(C(=O)N2CCCn3nc(CCC(=O)O)cc3C2)cc1Cl,-3.49%

row,Structure (SMILES),cytotoxicity at 10 µM
1,O=S(=O)(c1ccc(-c2cnco2)cc1)N1CCCC2(CCNCC2)CC1,-11.2%
2,CC(C)CN1CC(c2nc(-c3ccsc3)c[nH]2)CC1=O (stereo not given),6.65%
3,CC(=O)N[C@@H]1Cc2ccccc2[C@H]1Nc1nnc(C2CC2)o1,-47.1%
4,CCCc1nc(CN(CC)C(=O)c2ccc3c(c2)nnn3C)no1,9.43%
5,COc1cccc(OC)c1C(C(=O)O)N(C)Cc1c(C)n[nH]c1C (stereo not given),2.14%
6,COc1ccc(-n2nc(C3CC3)nc2CCn2cnnn2)cc1,-2.88%
7,O=C(CCOc1ccccc1)N1CCCC(c2ncc[nH]2)C1 (stereo not given),-2.68%
8,CN(Cc1ccncn1)C(=O)C1(Oc2ccc(Cl)cc2)CCNCC1,18.5%
9,Cc1cccc(OC2CCN(Cc3ncc[nH]3)CC2)c1,-7.15%
10,COC(=O)[C@H](CSC)Nc1nc(C2CCCC2)nc2c1cnn2C,-52.6%
11,CCc1nc(C)c(C(=O)NCC2COc3cc(OC)ccc3C2)o1 (stereo not given),54.6%
12,CCCn1ncc2c(C(=O)Nc3n[nH]c(SC)n3)cc(C3CC3)nc21,1.52%
13,CCc1nccn1C1CCCN(C(=O)c2ccc3c(c2)OCCO3)C1 (stereo not given),-11.8%
14,CCOc1ncccc1CNC(=O)NC1CCOc2ccccc21 (stereo not given),-9.65%
15,CC(C(=O)Nc1ccc(N2CCOCC2)nc1)n1cncn1 (stereo not given),-33.9%
16,Cc1cc(C)n(CC2CN(c3nnc(C)c(C)c3C#N)CCO2)n1 (stereo not given),-18.2%
17,Cc1cnn(CC2CCCN2Cc2nc(C)c3ccccc3n2)c1 (stereo not given),-8.94%
18,CCc1cnc(CN(C)C2CCN(CCn3cc(C#N)cn3)C2)o1 (stereo not given),-8.99%
19,COc1ccc2cc(CNCc3c(C)nn(C)c3N(C)C)ccc2c1,-20.4%
20,CCc1nccn1C1CCCN(C(=O)C2=NN(C)C(=O)CC2)C1 (stereo not given),-17.7%
21,CS(=O)(=O)NCC1CCCN(C(=O)c2ccc(F)c(F)c2)C1 (stereo not given),-10.3%
22,Cn1cnc2c1CCN(Cc1nc(Cc3ccccc3)no1)C2,-7.99%

row,Structure (SMILES),cytotoxicity at 10 µM
1,O=C(CN1CCOC(Cn2cccn2)C1)Nc1nccs1 (stereo not given),3.64%
2,Cn1cnc2c1CCN(Cc1nc(-c3ccsc3)no1)C2,-3.29%
3,COc1ccc(CNCc2ccc(N3CCCCC3)nc2)cc1OC,1.92%
4,COC(=O)c1ccc(S(=O)(=O)NCc2cccnc2N(C)C)cc1,9.3%
5,CC(C)c1nc(CN(C)C2CCN(CCNS(C)(=O)=O)C2)no1 (stereo not given),-8.48%
6,Cc1cc(-c2nccs2)nc(C2CCN(Cc3ccc(F)cc3)CC2)n1,6.54%
7,c1ccc(CN2CCC3(CC2)CC(Nc2nccs2)CO3)nc1 (stereo not given),-78.2%
8,CCc1nc2ccccc2c(=O)n1CC1(O)CCN(S(C)(=O)=O)CC1,-3.5%
9,Cn1cnc(S(=O)(=O)N2CC3(CCN(c4ccccc4)C3)C2)c1,-91.7%
10,CC(CCc1ccccc1)NC(=O)CNCCCN(C)C (stereo not given),-3.83%
11,CC(C)c1nn(C)c(Cl)c1CNC1CCOc2ccccc21 (stereo not given),53.2%
12,Cc1noc(C)c1CN1CCc2ncnc(-c3ccccc3)c2CC1,-89.9%
13,COc1cccc(CN2C[C@@H]3COC[C@]3(COCc3ccccn3)C2)c1,-88.8%
14,COc1ccc(-c2nc(C3CCNCC3)cc3c2ncn3C)cc1,-124%
15,O=C(c1c[nH]cn1)N1CCC(F)(F)C2(CCN(c3cnccn3)C2)C1 (stereo not given),8.19%
16,COc1ccc(CN2CC[C@H]3O[C@@H](C(=O)NCC4CC4)CC[C@H]32)cc1,7.31%
17,c1cc(COC[C@H]2CCC[C@]23CNCCO3)ccn1,-99.1%
18,O=C1NC2(CCN(CC3CC3)CC2)CC1c1ccccc1 (stereo not given),-7.64%
19,O=C(NCC(F)(F)F)C1=NOC2(CCCNC2)C1 (stereo not given),2.16%
20,CC(C)COC[C@H]1CC[C@H]2[C@H](CCN2C(=O)c2ccncc2F)O1,-0.171%
21,Cn1ccc(NC(=O)CN2C[C@@H]3CC[C@H]2CN(S(C)(=O)=O)C3)n1,-14.2%
22,CCCS(=O)(=O)N1C[C@H]2CC[C@@H](C1)N(Cc1cscn1)C2=O,12.8%
